The EternaBench riboswitch data

System: MS2 coat protein
Assay: apparent Kd, MS2 coat protein; higher = weaker binding; RNA-MaP array; FMN 200 µM where present
How it was run: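 Designs were transcribed by stalled E. coli RNA polymerase on Illumina sequencing-chip clusters. They were titrated with SNAP-549-labelled MS2 coat protein from 0.7 or 1.5 nM, doubling to 3 µM, in 100 mM Tris-HCl pH 7.5, 80 mM KCl, 4 mM MgCl2, BSA, DTT, yeast tRNA and Tween-20, without and then with constant ligand. The apparent Kd is the median of filtered per-cluster fits after normalisation of green signal to red-channel RNA signal and control-cluster median Fmax.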

[1] = designed as: ON switch for flavin mononucleotide, no ligand
[2] = ligand present: flavin mononucleotide, designed as: ON switch for flavin mononucleotide
[3] = designed as: OFF switch for flavin mononucleotide, no ligand
[4] = ligand present: flavin mononucleotide, designed as: OFF switch for flavin mononucleotide

Sequence	apparent Kd [1]	apparent Kd [2]	apparent Kd [3]	apparent Kd [4]
GCCAACUCGUGAGGAUAUGGCACCUUAUUGGUGCCAGAAGGCAUGUCAAUUGACAUGAGGAUCACCCAUGUAUUAUAGUUGGCA	563 nM	88.2 nM		
GCCAGAGCAGGAUAUUCAAUAUUCCACAUGAGGAUCACCCAUGUCCUGCGAAAGCAGGAGGGAGAAGGGCUCUGGC			69.5 nM	25.5 nM
AAUGAGCAGUAGAAGGCAUGUCUACGGACAUGAGGAUCACCCAUGUAGUGAAUCCGAAAGGAGCAUGAGGAUAUACUGCUCUAA	143 nM	27.3 nM		
UUGGACGUCGUAGGAUAUGUAGGAUAUUCCUACAUGAGGAUCACCCAUGUAGACAUGGAAGAAGGACAGAAGGACGAUGUCCAU	25.9 nM	4.79 nM		
AGAGAUACGCUCGUCGGAAAGCGACAUGAGGAUCACCCAUGUAGAAGGCGAUGCGCAACUCGCAUUGAGGAUAUAUAGUGCAGC			6.51 nM	6.65 nM
GUGUAGAUAGGAUAUGCGUGAGUCUAGCGAAGCUAGGCUCUACAUGAGGAUCACCCAUGUAGAAGGGUCUACAC			21 nM	18.1 nM
GGGCUCAUCGAGAAGGCCUCAACAUGAGGAUCACCCAUGUUGUAAUAUGGGAGGAUAUCGAUGAUACAGCUACGUUUCGUACCC	18 nM	6.25 nM		
GGGUUGUGAGGAUAUUAGUUGUACGUCAAUAGACGUAUGGGUGAGAAGGCACAUGAGGAUCACCCAUGUUCCUG				126 nM
AUACAAAGCACAGGAUAUGGGAGUGAGAAUCAUGCUGCGAAUUGAUUCGGACCAGAAGGGUGCACAUGAGGAUCACCCAUGUAC	185 nM	77.6 nM		
AAUAUGAGCUGGUAUAAAUCCGAAACAUGAGGAUCACCCAUGUAGGAUAUCAGCACGAUAAGUGCUGAGAAGGACAUCCAGCUC			15.2 nM	16.2 nM
ACAUACUUUCGAGGAUAUCGGUGAUAAAUUUUACGAGAAGGCGAUAAAAGAUAUAAUCUUAUAAACAUGAGGAUCACCCAUGUA	25.5 nM	23.9 nM		
GACUUGUAAGGAUAUCGUGCAAGUUUCAAAAGAGGCUUGUGCGAGAAGGUACAUGAGGAUCACCCAUGUAGGUU			27 nM	56.6 nM
AAAUCGAGGUAACUCGCUAUCACACCAGAAGGGACGGAGGCACAUGAGGAUCACCCAUGUCCUAGUCAGGAUAUGGGUGAGUGG	25.6 nM	4.96 nM		
GGCGGUUUGGCAGGAUAUCGGAAACAGACCAAACGAGAAGGGCCUACAUGGCAAUGCGAAAGCAGACAUGAGGAUCACCCAUGU	84.9 nM	72.2 nM		
ACAUGAGGAUCACCCAUGUUCGUUGAAGAAGGUACCAUUUACUUUAGUAGUAUUAAUUUAUUUGGUAAGGAUAUUCUCAUAAUU	15.9 nM	7.75 nM		
GGGUACAUCGGAGGAUAUCAUGUAAAUACAUGAGGAUCACCCAUGUCGAUGGAGACAUCGAAGAUUGAGAAGGCCGAUGUACCG	16.8 nM	5.6 nM		
ACUGGUGCAGGAUAUGCAAUCGUGCUUCGGCACGUAAGAUCACAUGAGGAUCACCCAUGUAGAAGGGCACCAGU			20.3 nM	65.7 nM
GUAGCAUACCGAGGAUAUUCAUACCGUAAACGGACAUGAGGAUCACCCAUGUGGCGAAAGCCUUGGGAGAAGGCGGAAUGCUAC	556 nM	30.5 nM		
AGAUUUGUACAUGAGGAUCACCCAUGUUAAUAGGUGGUUGUCAGAAGGCAUUGAUAGAGUUUUAAUGAGGAUAUGAAUUUACAG	1000 nM	553 nM		
UUAUUAUGUGUAGGAUAUGCAUAUUAUGAUUAUGCAGAAGGACAUGAGGAUCACCCAUGUAUAUUAUUAUUAUAUAUUAUAUAU			13.3 nM	21.1 nM
UAUGCCUUUGUGAGGAUAUACUUUGUUUGGUCGUAGUAGAAGGCACAUGAGGAUCACCCAUGUAGAUUUUUGGU			27.5 nM	72.2 nM
GUGACGAAUGUAGGAUAUGCUGAGGAAUACUCAGCAGAAGGACAUGAGGAUCACCCAUGUACUAUGAGUGAAUAAUAACGUCAC			77.4 nM	881 nM
AAGUUAUUAGGAUAUACUUGUGCGAUUUAUACGUUGAUAUUACAUGAGGAUCACCCAUGUAGAAGGAAUAAAAA			20.8 nM	17.4 nM
UUUUUGUCAGGAUAUCGUGCAUACAACGAAAGUUCUAUGUGCGAGAAGGGACAUGAGGAUCACCCAUGUUACGG			109 nM	371 nM
UUUUACUGAGGAUAUACAUUUUUUUAUUUAUUUAUAAUAUUACAUGAGGAUCACCCAUGUAGAAGGCAGAUUUU			27.4 nM	24.4 nM
CUGGUUGUCGUAGGAUAUGUAGGAUAUUCCUACAUGAGGAUCACCCAUGUUCGCAUGGAAGAAAGACAGAAGGACGAUGACCAG	816 nM	50.2 nM		
UGUAUACAUGAGGAUCACCCAUGUCAACGUAGUCGAGGAUAUGGGCAGCCGUGAGGCGUACCAGAAGGCGAAGAGG	86.5 nM	19.4 nM		
CGGUCUUGUAACUAUUUGUUUCACAUGAGGAUCACCCAUGUCAGAAGGAGGUACAUCUAUUAGACCUAGGAUAUGACGUGUAAG			27.5 nM	100 nM

Sequence	apparent Kd [1]	apparent Kd [2]	apparent Kd [3]	apparent Kd [4]
AAACCGUGUGGAGGAUAUGCAGUUGAGGUAAGGCGGCAGCUCUAUACGACAGCAGAAGGCCACAUGAGGAUCACCCAUGUAGGU			122 nM	53.2 nM
CUAUUACGAGGAUAUGAUUUAAAUAACAUGAGGAUCACCCAUGUUUUUACGUUAUUUUAUUUAGAAGGCGUAUAGU			41.8 nM	31 nM
CAGCAAUGUAAGAAGGCUGCUCCGAUAAGGAGCAGAGGAUAUUACAUGAGGAUCACCCAUGUAUGAACCAAUAGCUGAAAUAAA			8.78 nM	94.2 nM
UUAUUUUUACAGAAGGUUUAAUAAUAUGUAUGAGAAGGAUAUGUAACAUGAGGAUCACCCAUGUUUUAUCUAUAUGAGGAUCAU			6.69 nM	6.88 nM
AAGACACAUCUAGGAUAUGGUGAUGCUCAGAACACAUGAGGAUCACCCAUGUAGCUUGUGUAUAAUCAGAAGGAGAACCGUGUA	36.4 nM	259 nM		
AAAAACAUAGGAUAUACAUGAGGAUCACCCAUGUUAAAAUAAAGAAAGGGAGAAAUAAGUAGAAGGAUGAAAAA			37.7 nM	40.2 nM
UAUCGUUCCGAGGAUAUGAGGCGACUGGCGCGAUCAGAAGGCGGAACAUGAGGAUCACCCAUGUUCCUUACCUU			12.2 nM	20.5 nM
UUAUACGUUGAGGAUAUGUCAUUUAGUAUAGUUACAGAAGGCGAUACAUGAGGAUCACCCAUGUUUAUGGGCAU			239 nM	164 nM
AAAUUUUGUCAAGGAUAUGUAUAAAAGAGAAGAAAACAUGAGGAUCACCCAUGUAUAUGGUGGGAACAGAAGGUGAAUAAGUAA			164 nM	154 nM
UUUAAUCGAAACAUGAGGAUCACCCAUGUGUUGUAAUUAACAUAGGAUAUUUGUAUACUUUUGUAAAAGAAGGAUGAUAAUACU	17.1 nM	13.6 nM		
ACAUGAGGAUCACCCAUGUUAUCAGGGACUUCAAUUAUUUGUAGAAGGAUGUUUUCUUGUUAGUCAUAGGAUAUACAAUUAAAU			16 nM	15.3 nM
AACCUAUUACAGAAGGCCAGCUACAUGAGGAUCACCCAUGUCGAGUCAUGGAGGAUAUGUAGUAAUUUGCACGCGGACGAGUAC	52.6 nM	5.82 nM		
GGUCCAUCUGUUAGGAUAUGCUUUGGGCUUCCGCAGUAGAAGGAACAUGAGGAUCACCCAUGUCCGAUGCCGUA			20.4 nM	25.4 nM
GUGCCUAACUAGAAGGCAGUGUGCAAAGCAUUCUGAGGAUAUGGGUUCCGGAAACGGACAUGAGGAUCACCCAUGUGGCACAAA	424 nM	26.7 nM		
AGACUGAAGCAAGGAUAUUGUAAGGUUAUCGUACAAGAAGGUGCUGUUUAUGUCUCUUAACAUGAGGAUCACCCAUGUUUUGAA	18.4 nM	18.1 nM		
CUCCUACAUGAGGAUCACCCAUGUCAGGAUAUCUCAGUGGCACCUAAAGGCGCCACCCAGAGAAGGGACGUGCA			11.6 nM	14.8 nM
GGUUGUCAUCGUCAUCCUUUCGGUACAUGAGGAUCACCCAUGUAGGAUAUGCUGCAUUCGAUGUGGCAGAAGGGCGUGUGUGUU			23.5 nM	41 nM
UUCCUCGAAGGAUAUUCGACUAGGUACAUGAGGAUCACCCAUGUCAUGAGCCCAAUAGGCGAAGAAGGUCGAGUGU			23.5 nM	34.6 nM
UGCUACCUAGGAUAUACAUGAGGAUCACCCAUGUGAUUCGGUGGCGCGAUCCUUGAAAGUAGAAGGAGGAGCAA			38.4 nM	27.4 nM
GUGGACGUCGUAGGAUAUGUAGGAUAUUCCUACAUGAGGAUCACCCAUGUUGAAAUGGAAGAAGGACAGAAGGACGAUGUCCAG	58.5 nM	12.7 nM		
UAAGAGUGAGGAUAUUCGUAGUACACGGAGACGUGUAUUACGGAGAAGGCACAUGAGGAUCACCCAUGUUCCUU			15.6 nM	48.5 nM
UUAAAUCAUGUAGGAUAUGCAUGGCGAAGCUACGCAGAAGGACAUGAGGAUCACCCAUGUUAAAGCUACCGUAUACGGUGGCAA			131 nM	174 nM
GGGUACAUCGGAGGAUAUCAUGUAAGUACAUGAGGAUCACCCAUGUCGAUGGAGACAUCGGAGAUUGAGAAGGCCGAUGUACCG	152 nM	8.71 nM		
CGCACUUAUAGAGGAUAUGUUGUACAUGAGGAUCACCCAUGUGUUUUUGUAUCAAUAUUAGUGAAACAGAAGGCUAUUUGUGCG			5.76 nM	4.96 nM
UUUUAACAUGAGGAUCACCCAUGUGAGGAUAUCGAAAUUUAUAUUAAUAUUAAUUUUUCGAGAAGGCACAUUUU			132 nM	150 nM
GGCUGGUGACAGCAUCCAUCAAAACAUGAGGAUCACCCAUGUAGAAGGCUGUACGGUUACCGUACAGAGGAUAUACAAUGAUGC			13.7 nM	28.5 nM
CGCACUGAUAGAGGAUAUGUUUUACAUGAGGAUCACCCAUGUGUACAUGGAUUAAUAUAUAAGUAACAGAAGGCUAUUUGUGCG			18.9 nM	15.1 nM
